From ChEMBL document CHEMBL3596194, “Design, synthesis and biological evaluation of bivalent benzoxazolone and benzothiazolone ligands as potential anti-inflammatory/analgesic agents” (Bioorg Med Chem, 2015)

System: not listed separately
Experiment: Cytotoxicity against pig LLC-PK11 cells up to 25 ug/ml after 48 hrs by neutral red assay relative to control
Type: cell-based, Sus scrofa
Conditions: llc-pk11, 48 h
Outline: (§1)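 Cells grown in RPMI-1640 with 10% bovine calf serum and amikacin at 37 °C, 5% CO2. Seeded at 25,000 cells/well and grown 24 h, then exposed 48 h to samples diluted in serum-free medium. Viability by Neutral Red; % decrease vs vehicle; IC50 from dose curves. Triplicate runs, mean reported; doxorubicin as positive control.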
In the case of `c1ccc2sc(SCCCCN3CCN(CCCCSc4nc5ccccc5s4)CC3)nc2c1`, the Activity is reported as “Non-toxic”.
With `O=c1sc2ccccc2n1CCCCCCN1CCN(CCCCCn2c(=O)sc3ccccc32)CC1` the Activity was “Non-toxic”.
With `O=c1sc2ccccc2n1CCCCCN1CCN(CCn2c(=O)sc3ccccc32)CC1` the Activity was “Non-toxic”.

System: Rattus norvegicus
Experiment: Antiinflammatory activity in albino rat assessed as inhibition of carrageenan-induced paw edema at 30 mg/kg, ip administered 1 hr prior to carrageenan challenge measured 1 hr after induction of inflammation relative to control
Type: functional
Conditions: not given
Outline: (§2)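 Adult albino rats of both sexes, 120–150 g, groups of five, pre-hydrated with 3 ml water orally. Compounds suspended in distilled water with few drops Tween 80, given ip 1 h before subplantar s.c. 1% carrageenan into right hind paw. Paw thickness measured by dial calipers, left paw as control. % inhibition = (1 – Lt/Lc) × 100 versus saline/Tween 80 group.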
Molecule `c1ccc2sc(SCCCCN3CCN(CCCCSc4nc5ccccc5s4)CC3)nc2c1` has an inhibition in vivo at 30 mg/kg of 59.9%.
In the case of `O=c1sc2ccccc2n1CCCCCCN1CCN(CCCCCn2c(=O)sc3ccccc32)CC1`, the inhibition in vivo at 30 mg/kg is reported as 33.9%.

System: SK-MEL
Experiment: Cytotoxicity against human SK-MEL cells up to 25 ug/ml after 48 hrs by neutral red assay relative to control
Type: cell-based
Conditions: not given
Outline: as §1
For `O=c1sc2ccccc2n1CCCCCCN1CCN(CCCCCn2c(=O)sc3ccccc32)CC1`, the Activity was “Non-toxic”.
In the case of `O=c1sc2ccccc2n1CCCCCN1CCN(CCn2c(=O)sc3ccccc32)CC1`, the Activity is reported as “Non-toxic”.

System: Rattus norvegicus
Experiment: Antiinflammatory activity in albino rat assessed as inhibition of carrageenan-induced paw edema at 30 mg/kg, ip administered 1 hr prior to carrageenan challenge measured 2 hrs after induction of inflammation relative to control
Type: functional
Conditions: not given
Outline: as §2
Work on `c1ccc2sc(SCCCCN3CCN(CCCCSc4nc5ccccc5s4)CC3)nc2c1` yielded an inhibition in vivo at 30 mg/kg of 64.3%.
`O=c1sc2ccccc2n1CCCCCCN1CCN(CCCCCn2c(=O)sc3ccccc32)CC1` gave an inhibition in vivo at 30 mg/kg of 41.1%.

System: Rattus norvegicus
Experiment: Antiinflammatory activity in albino rat assessed as inhibition of carrageenan-induced paw edema at 30 mg/kg, ip administered 1 hr prior to carrageenan challenge measured 3 hrs after induction of inflammation relative to control
Type: functional
Conditions: not given
Outline: as §2
`c1ccc2sc(SCCCCN3CCN(CCCCSc4nc5ccccc5s4)CC3)nc2c1` showed an inhibition in vivo at 30 mg/kg of 63.4%.
For `O=c1sc2ccccc2n1CCCCCCN1CCN(CCCCCn2c(=O)sc3ccccc32)CC1`, the inhibition in vivo at 30 mg/kg was 34.7%.

System: Vero
Experiment: Cytotoxicity against African green monkey Vero cells after 48 hrs by neutral red assay relative to control
Type: cell-based
Conditions: chlorocebus sabaeus
Outline: (§3)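 Cells grown in RPMI-1640 with 10% bovine calf serum and amikacin at 37°C, 5% CO₂. Seeded 25,000 cells/well, grown 24 h, then exposed to compounds diluted in serum-free medium for 48 h. Viability by Neutral Red uptake, % decrease versus vehicle control. IC50 from dose curves, triplicate means. Doxorubicin positive control.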
Work on `O=c1sc2ccccc2n1CCCCCCN1CCN(CCCCCn2c(=O)sc3ccccc32)CC1` yielded an IC50 of 25 µM.
In the case of `O=c1sc2ccccc2n1CCCCCN1CCN(CCn2c(=O)sc3ccccc32)CC1`, the IC50 is reported as 23.8 µM.

System: Mus musculus
Experiment: Antinociceptive activity in ip dosed Swiss mouse assessed as inhibition of acetic acid-induced writhing response administered 15 mins prior to acetic acid challenge measured for 20 mins relative to vehicle-treated control
Type: functional, organism-based
Conditions: not given
Outline: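 Mice dosed i.p. with compound or vehicle 15 min before testing, or with indomethacin 3 mg/kg i.p. 30 min before. After 15 min habituation in an enclosure, 0.9% acetic acid given i.p. (1 ml/0.1 kg) and writhes counted for 20 min. Non-responders excluded; n = 4-6; mean ± SD.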
In the case of `c1ccc2sc(SCCCCN3CCN(CCCCSc4nc5ccccc5s4)CC3)nc2c1`, the inhibition is reported as “Dose-dependent effect”.

System: SK-OV-3
Experiment: Cytotoxicity against human SKOV3 cells after 48 hrs by neutral red assay relative to control
Type: cell-based
Conditions: SK-OV-3, 48 h
Outline: as §3
`O=c1sc2ccccc2n1CCCCCCN1CCN(CCCCCn2c(=O)sc3ccccc32)CC1` showed an IC50 of 25 µM.

System: Vero
Experiment: Cytotoxicity against African green monkey Vero cells up to 25 ug/ml after 48 hrs by neutral red assay relative to control
Type: cell-based
Conditions: chlorocebus sabaeus
Outline: as §1
With `c1ccc2sc(SCCCCN3CCN(CCCCSc4nc5ccccc5s4)CC3)nc2c1` the Activity was “Non-toxic”.

System: BT-549
Experiment: Cytotoxicity against human BT549 cells up to 25 ug/ml after 48 hrs by neutral red assay relative to control
Type: cell-based
Conditions: bt-549, 48 h
Outline: as §1
For `c1ccc2sc(SCCCCN3CCN(CCCCSc4nc5ccccc5s4)CC3)nc2c1`, the Activity was “Non-toxic”.
In the case of `O=c1sc2ccccc2n1CCCCCN1CCN(CCn2c(=O)sc3ccccc32)CC1`, the Activity is reported as “Non-toxic”.

System: Rattus norvegicus
Experiment: Antiinflammatory activity in albino rat assessed as inhibition of carrageenan-induced paw edema at 30 mg/kg, ip administered 1 hr prior to carrageenan challenge measured 4 hrs after induction of inflammation relative to control
Type: functional
Conditions: not given
Outline: as §2
Work on `c1ccc2sc(SCCCCN3CCN(CCCCSc4nc5ccccc5s4)CC3)nc2c1` yielded an inhibition in vivo at 30 mg/kg of 47.1%.
With `O=c1sc2ccccc2n1CCCCCCN1CCN(CCCCCn2c(=O)sc3ccccc32)CC1` the inhibition in vivo at 30 mg/kg was 34.9%.

System: KB
Experiment: Cytotoxicity against human KB cells after 48 hrs by neutral red assay relative to control
Type: cell-based
Conditions: not given
Outline: as §3
With `c1ccc2sc(SCCCCN3CCN(CCCCSc4nc5ccccc5s4)CC3)nc2c1` the IC50 was 25 µM.

System: BT-549
Experiment: Cytotoxicity against human BT549 cells after 48 hrs by neutral red assay relative to control
Type: cell-based
Conditions: BT-549, 48 h
Outline: as §3
`O=c1sc2ccccc2n1CCCCCCN1CCN(CCCCCn2c(=O)sc3ccccc32)CC1` showed an IC50 of 19.6 µM.

System: not listed separately
Experiment: Antiinflammatory activity in human SW1353 cells assessed as inhibition of PMA-induced NF-kappaB activity incubated for 30 mins prior to PMA challenge measured after 8 hrs by luciferase reporter gene assay
Type: cell-based
Conditions: not given
Outline: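 SW1353 cells in DMEM/F12 with 10% FBS, electroporated with NF-κB luciferase plasmid (160 V, one 70-ms pulse), plated at 1.25 × 10⁵ cells/well. After 24 h, graded compound concentrations added 30 min before PMA 70 ng/mL, then 8 h incubation. Luciferase read-out, % inhibition versus vehicle, IC50 from dose curves. Sp-1 reporter served as nonspecific control.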
With `c1ccc2sc(SCCCCN3CCN(CCCCSc4nc5ccccc5s4)CC3)nc2c1` the IC50 was 0.34 µM.
For `O=c1sc2ccccc2n1CCCCCCN1CCN(CCCCCn2c(=O)sc3ccccc32)CC1`, the IC50 was 1.06 µM.
In the case of `O=c1sc2ccccc2n1CCCCCN1CCN(CCn2c(=O)sc3ccccc32)CC1`, the IC50 is reported as 1.71 µM.

System: SK-OV-3
Experiment: Cytotoxicity against human SKOV3 cells up to 25 ug/ml after 48 hrs by neutral red assay relative to control
Type: cell-based
Conditions: sk-ov-3, 48 h
Outline: as §1
With `c1ccc2sc(SCCCCN3CCN(CCCCSc4nc5ccccc5s4)CC3)nc2c1` the Activity was “Non-toxic”.
For `O=c1sc2ccccc2n1CCCCCN1CCN(CCn2c(=O)sc3ccccc32)CC1`, the Activity was “Non-toxic”.

System: SK-MEL
Experiment: Cytotoxicity against human SK-MEL cells after 48 hrs by neutral red assay relative to control
Type: cell-based
Conditions: not given
Outline: as §3
For `c1ccc2sc(SCCCCN3CCN(CCCCSc4nc5ccccc5s4)CC3)nc2c1`, the IC50 was 17.5 µM.

System: KB
Experiment: Cytotoxicity against human KB cells up to 25 ug/ml after 48 hrs by neutral red assay relative to control
Type: cell-based
Conditions: not given
Outline: as §1
For `O=c1sc2ccccc2n1CCCCCCN1CCN(CCCCCn2c(=O)sc3ccccc32)CC1`, the Activity was “Non-toxic”.
For `O=c1sc2ccccc2n1CCCCCN1CCN(CCn2c(=O)sc3ccccc32)CC1`, the Activity was “Non-toxic”.
